Results: ChEMBL document CHEMBL3351675, “Novel benzenesulfonylureas containing thiophenylpyrazoline moiety as potential antidiabetic and anticancer agents” (Bioorg Med Chem Lett, 2014)
The source made the active and inactive calls. The calls are words filed in the database; no cut-off is given here.

Columns and labels:
[1] = Anticancer activity against human BT549 cells assessed as cell growth level at 10 uM after 48 hrs by sulforhodamine B assay; format: functional, BT-549
A549 = assay: Anticancer activity against human A549/ATCC cells assessed as cell growth level at 10 uM after 48 hrs by sulforhodamine B assay; format: functional
[2] = Anticancer activity against human HCT15 cells assessed as cell growth level at 10 uM after 48 hrs by sulforhodamine B assay; format: functional, HCT-15
HT-29 = assay: Anticancer activity against human HT-29 cells assessed as cell growth level at 10 uM after 48 hrs by sulforhodamine B assay; format: functional
[3] = Anticancer activity against human SF295 cells assessed as cell growth level at 10 uM after 48 hrs by sulforhodamine B assay; format: functional, SF-295
MDA-MB-231 = assay: Anticancer activity against human MDA-MB-231 cells assessed as cell growth level at 10 uM after 48 hrs by sulforhodamine B assay; format: functional
SK-MEL-5 = assay: Anticancer activity against human SK-MEL-5 cells assessed as cell growth level at 10 uM after 48 hrs by sulforhodamine B assay; format: functional
SNB-19 = assay: Anticancer activity against human SNB19 cells assessed as cell growth level at 10 uM after 48 hrs by sulforhodamine B assay; format: functional
SK-MEL-28 = assay: Anticancer activity against human SK-MEL-28 cells assessed as cell growth level at 10 uM after 48 hrs by sulforhodamine B assay; format: functional
IGROV-1 = assay: Anticancer activity against human IGROV1 cells assessed as cell growth level at 10 uM after 48 hrs by sulforhodamine B assay; format: functional
NCI-H322M = assay: Anticancer activity against human NCI-H322M cells assessed as cell growth level at 10 uM after 48 hrs by sulforhodamine B assay; format: functional
T47D = assay: Anticancer activity against human T47D cells assessed as cell growth level at 10 uM after 48 hrs by sulforhodamine B assay; format: functional
[4] = Anticancer activity against human HCT116 cells assessed as cell growth level at 10 uM after 48 hrs by sulforhodamine B assay; format: functional, HCT-116
[5] = Anticancer activity against human COLO205 cells assessed as cell growth level at 10 uM after 48 hrs by sulforhodamine B assay; format: functional, COLO 205
HL-60(TB) = assay: Anticancer activity against human HL-60(TB) cells assessed as cell growth level at 10 uM after 48 hrs by sulforhodamine B assay; format: functional
[6] = biological target: Peroxisome proliferator-activated receptor gamma (Mus musculus) (UniProt P37238); assay: Transactivation of PPARgamma (mouse) expressed in 3T3-L1 cells incubated for 24 hrs by luciferase reporter gene assay relative to rosiglitazone
Chain of Peroxisome proliferator-activated receptor gamma (Mus musculus) (P37238 whole entry, looked up): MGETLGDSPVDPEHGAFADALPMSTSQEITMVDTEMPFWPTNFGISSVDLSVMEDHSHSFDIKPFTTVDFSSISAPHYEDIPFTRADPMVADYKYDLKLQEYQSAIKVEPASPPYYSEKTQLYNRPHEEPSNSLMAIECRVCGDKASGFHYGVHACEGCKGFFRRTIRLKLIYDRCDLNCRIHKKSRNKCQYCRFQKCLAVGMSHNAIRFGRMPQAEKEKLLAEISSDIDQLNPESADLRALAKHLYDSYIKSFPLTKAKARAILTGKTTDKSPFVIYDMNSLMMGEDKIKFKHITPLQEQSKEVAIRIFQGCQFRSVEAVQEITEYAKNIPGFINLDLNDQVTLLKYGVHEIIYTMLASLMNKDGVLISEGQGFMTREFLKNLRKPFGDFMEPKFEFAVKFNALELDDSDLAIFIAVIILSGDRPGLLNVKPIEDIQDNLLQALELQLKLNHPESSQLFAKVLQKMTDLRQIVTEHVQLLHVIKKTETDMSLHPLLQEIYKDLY

NCI-H226 = assay: Anticancer activity against human NCI-H226 cells assessed as cell growth level at 10 uM after 48 hrs by sulforhodamine B assay; format: functional
TK-10 = assay: Anticancer activity against human TK10 cells assessed as cell growth level at 10 uM after 48 hrs by sulforhodamine B assay; format: functional
[7] = Anticancer activity against human OVCAR5 cells assessed as cell growth level at 10 uM after 48 hrs by sulforhodamine B assay; format: functional, OVCAR-5
KM12 = assay: Anticancer activity against human KM12 cells assessed as cell growth level at 10 uM after 48 hrs by sulforhodamine B assay; format: functional
U-251 = assay: Anticancer activity against human U251 cells assessed as cell growth level at 10 uM after 48 hrs by sulforhodamine B assay; format: functional
SW-620 = assay: Anticancer activity against human SW620 cells assessed as cell growth level at 10 uM after 48 hrs by sulforhodamine B assay; format: functional
SNB-75 = assay: Anticancer activity against human SNB75 cells assessed as cell growth level at 10 uM after 48 hrs by sulforhodamine B assay; format: functional
SF-268 = assay: Anticancer activity against human SF268 cells assessed as cell growth level at 10 uM after 48 hrs by sulforhodamine B assay; format: functional
[8] = Anticancer activity against human NCI-ADR-RES cells assessed as cell growth level at 10 uM after 48 hrs by sulforhodamine B assay; format: functional
MCF7 = assay: Anticancer activity against human MCF7 cells assessed as cell growth level at 10 uM after 48 hrs by sulforhodamine B assay; format: functional
[9] = Anticancer activity against human PC3 cells assessed as cell growth level at 10 uM after 48 hrs by sulforhodamine B assay; format: functional, PC-3
K562 = assay: Anticancer activity against human K562 cells assessed as cell growth level at 10 uM after 48 hrs by sulforhodamine B assay; format: functional
[10] = Anticancer activity against human MOLT4 cells assessed as cell growth level at 10 uM after 48 hrs by sulforhodamine B assay; format: functional, MOLT-4
SR = assay: Anticancer activity against human SR cells assessed as cell growth level at 10 uM after 48 hrs by sulforhodamine B assay; format: functional
[11] = Anticancer activity against human RPMI8226 cells assessed as cell growth level at 10 uM after 48 hrs by sulforhodamine B assay; format: functional, RPMI-8226
[12] = Anticancer activity against human HCC2998 cells assessed as cell growth level at 10 uM after 48 hrs by sulforhodamine B assay; format: functional, HCC 2998
NCI-H522 = assay: Anticancer activity against human NCI-H522 cells assessed as cell growth level at 10 uM after 48 hrs by sulforhodamine B assay; format: functional
M14 = assay: Anticancer activity against human M14 cells assessed as cell growth level at 10 uM after 48 hrs by sulforhodamine B assay; format: functional
Rattus norvegicus = assay: Antidiabetic activity in overnight fasted Wistar rat assessed as reduction in plasma glucose level at 30 mg/kg, po by oral glucose tolerance test; format: functional, organism-based; set-up: dose 30 mg/kg
In short: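 Normal Wistar rats were given a glucose load by the oral glucose tolerance method, and plasma glucose rise was followed after oral test dosing. Glibenclamide was the reference drug. Data are mean ± SEM of six observations versus control, analysed by one-way ANOVA with Dunnett test (p < 0.05, p < 0.01).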

A498 = assay: Anticancer activity against human A498 cells assessed as cell growth level at 10 uM after 48 hrs by sulforhodamine B assay; format: functional
[13] = Anticancer activity against human UO31 cells assessed as cell growth level at 10 uM after 48 hrs by sulforhodamine B assay; format: functional, UO-31
[14] = Anticancer activity against human LOXIMVI cells assessed as cell growth level at 10 uM after 48 hrs by sulforhodamine B assay; format: functional, LOX IMVI
NCI-H23 = assay: Anticancer activity against human NCI-H23 cells assessed as cell growth level at 10 uM after 48 hrs by sulforhodamine B assay; format: functional
[15] = Anticancer activity against human SF539 cells assessed as cell growth level at 10 uM after 48 hrs by sulforhodamine B assay; format: functional, SF-539
NCI-H460 = assay: Anticancer activity against human NCI-H460 cells assessed as cell growth level at 10 uM after 48 hrs by sulforhodamine B assay; format: functional
786-0 = assay: Anticancer activity against human 786-0 cells assessed as cell growth level at 10 uM after 48 hrs by sulforhodamine B assay; format: functional
SN12C = assay: Anticancer activity against human SN12C cells assessed as cell growth level at 10 uM after 48 hrs by sulforhodamine B assay; format: functional
[16] = Anticancer activity against human OVCAR3 cells assessed as cell growth level at 10 uM after 48 hrs by sulforhodamine B assay; format: functional, OVCAR-3

Structure (SMILES): COc1ccc(NC(=O)NS(=O)(=O)c2ccc(N3N=C(c4cccs4)CC3c3ccc(C)s3)cc2)cc1 (stereo not drawn)
- Activity [1]: 116.23%
- Activity (A549): 5.45%
- Activity [2]: 102.46%
- Activity (HT-29): 119.52%
- Activity [3]: 104.7%
- Activity (MDA-MB-231): 113.39%
- Activity (SK-MEL-5): 48.27%
- Activity (SNB-19): 103.16%
- Activity (SK-MEL-28): 48.3%
- Activity (IGROV-1): 108.05%
- Activity (NCI-H322M): 102.37%
- Activity (T47D): 85.68%
- Activity [4]: 98.77%
- Activity [5]: -63.47%
- Activity (HL-60(TB)): 102.86%
- Activity [6]: inactive
- Activity (NCI-H226): 110.15%
- Activity (TK-10): 96.03%
- Activity [7]: 113.48%
- Activity (KM12): 98.51%
- Activity (U-251): 98.07%
- Activity (SW-620): 107.16%
- Activity (SNB-75): 99.87%
- Activity (SF-268): 97.85%
- Activity [8]: 103.44%
- Activity (MCF7): 99.04%
- Activity [9]: 96.33%
- Activity (K562): 111.39%
- Activity [10]: 94.7%
- Activity (SR): 75.83%
- Activity [11]: 95.29%
- Activity [12]: 111.31%
- Activity (NCI-H522): 87.33%
- Activity (M14): 52.12%
- inhibition (Rattus norvegicus): Active
- Activity (A498): 101.86%
- Activity [13]: 87.18%
- Activity [14]: 96.81%
- Activity (NCI-H23): 97.55%
- Activity [15]: 104.31%
- Activity (NCI-H460): 108.95%
- Activity (786-0): 100.87%
- Activity (SN12C): 111.79%
- Activity [16]: 106.38%

Structure (SMILES): Cc1ccc(NC(=O)NS(=O)(=O)c2ccc(N3N=C(c4cccs4)CC3c3ccc(C)s3)cc2)cc1 (stereo not drawn)
- Activity [1]: 74.25%
- Activity (A549): 101.55%
- Activity [2]: 99.31%
- Activity (HT-29): 127.85%
- Activity [3]: 100.07%
- Activity (MDA-MB-231): 116.79%
- Activity (SK-MEL-5): 47.78%
- Activity (SNB-19): 108.18%
- Activity (SK-MEL-28): 47.8%
- Activity (IGROV-1): 107.76%
- Activity (NCI-H322M): 103.57%
- Activity (T47D): 78.79%
- Activity [4]: 85.12%
- Activity [5]: -54.62%
- Activity (HL-60(TB)): 126.37%
- Activity [6]: inactive
- Activity (NCI-H226): 110.48%
- Activity (TK-10): 96.78%
- Activity [7]: 114.78%
- Activity (KM12): 97.36%
- Activity (U-251): 94.12%
- Activity (SW-620): 106.34%
- Activity (SNB-75): 93.74%
- Activity (SF-268): 95.62%
- Activity [8]: 102.87%
- Activity (MCF7): 97.09%
- Activity [9]: 86.34%
- Activity (K562): 113.81%
- Activity [10]: 94.41%
- Activity (SR): 84.69%
- Activity [11]: 83.37%
- Activity [12]: 108.61%
- Activity (NCI-H522): 91.51%
- Activity (M14): 58.39%
- inhibition (Rattus norvegicus): Active
- Activity (A498): 109%
- Activity [13]: 85.69%
- Activity [14]: 99.74%
- Activity (NCI-H23): 98.53%
- Activity [15]: 98.31%
- Activity (NCI-H460): 103.16%
- Activity (786-0): 103.79%
- Activity (SN12C): 111.21%
- Activity [16]: 98.17%
